High-throughput results as filed in PubChem BioAssay.
SENP6 block – SENP6 protease inhibitors, primary screen, biochemical, luminescence, uHTS; AID 2599, 2010; actives 1.8% (n = 330,000); Recombinant SENP6 catalytic domain, aminoluciferin luminescence; inhibition, % at 10 µM; Sentrin-specific protease 6 (Homo sapiens), Q9GZR1;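 active = inhibition above about 50% at the single tested dose, limit read from the data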;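 note: plate controls were DMSO wells with enzyme for no effect and DMSO wells lacking enzyme for full effect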
SENP7 block – SENP7 protease inhibitors, primary screen, biochemical, luminescence, uHTS | inhibition, % at 5 µM | actives 1.5% (n = 330,000) | Sentrin-specific protease 7 (Homo sapiens), Q9BQF6 | recombinant SENP7, Z-RLRGG-aminoluciferin luminescence, 40 min;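 active = inhibition above about 50% at the single test dose, limit read from the data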;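 note: plate controls were DMSO with enzyme for no effect and no enzyme buffer wells for full effect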
Target sequence (Q9BQF6 706-1050 limits assumed): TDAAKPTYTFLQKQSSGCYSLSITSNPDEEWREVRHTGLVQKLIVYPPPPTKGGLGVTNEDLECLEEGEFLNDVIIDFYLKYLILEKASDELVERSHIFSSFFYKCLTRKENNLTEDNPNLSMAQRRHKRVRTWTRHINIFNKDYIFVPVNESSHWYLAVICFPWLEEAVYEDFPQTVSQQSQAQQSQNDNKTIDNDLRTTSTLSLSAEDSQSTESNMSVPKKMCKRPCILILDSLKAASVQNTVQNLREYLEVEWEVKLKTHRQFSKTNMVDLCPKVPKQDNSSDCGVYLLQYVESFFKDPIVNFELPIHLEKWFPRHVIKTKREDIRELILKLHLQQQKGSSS
SENP8 block-1 – SENP8 protease inhibitors, primary screen, biochemical, luminescence | Sentrin-specific protease 8 (Homo sapiens), Q96LD8 | purified SENP8, Z-RLRGG-aminoluciferin cleavage | inhibition, % at 10 µM | actives 1.2% (n = 330,000) | AID 2540, 2010; in the data active = inhibition above about 50%
Target sequence (Q96LD8 whole entry, looked up): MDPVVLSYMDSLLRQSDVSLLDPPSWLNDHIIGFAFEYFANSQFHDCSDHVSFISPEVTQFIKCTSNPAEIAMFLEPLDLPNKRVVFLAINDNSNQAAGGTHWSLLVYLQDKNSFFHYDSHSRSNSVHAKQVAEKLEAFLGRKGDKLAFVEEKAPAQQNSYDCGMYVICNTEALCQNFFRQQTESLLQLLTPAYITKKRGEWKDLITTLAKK
Apaf-1 inh – inhibitors of human Apaf-1 apoptosome, primary screen, biochemical, DEVD-Rh110 fluorescence, uHTS; Apoptotic protease-activating factor 1 (Homo sapiens), O14727; reconstituted apoptosome caspase-3 activity; inhibition, % at 20 µM; actives 0.71% (n = 330,000); active = inhibition of at least 40% at 20 µM;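 note: plate controls were DMSO wells for no effect and DEVD-CHO caspase inhibitor wells for full effect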
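Material: cell-free apoptosome with Apaf-1, procaspase-3 and caspase-9; Buffer or medium: Hepes pH 7.5 with detergent and BSA; Reagent: cytochrome c trigger plus (Z-DEVD)2-Rh110 caspase-3 substrate; Times: compound with Apaf-1, dATP, procaspase-3 30 min, then 50 min reaction, room temperature; Technique: Rh110 fluorescence intensity.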
SENP8 block-2 – human SENP8 protease inhibitors, primary screen, biochemical, fluorescence, Nedd8 protein substrate, uHTS | actives 0.64% (n = 360,000) | inhibition, % at 20 µM | Sentrin-specific protease 8 (Homo sapiens), Q96LD8 | recombinant SENP8; in the data active = inhibition mostly above about 40%, no sharp cut-off; inactive = mostly below about 27%
UBC13 inh – UBC13 polyubiquitin chain formation inhibitors, primary screen, biochemical, TR-FRET, uHTS; Ubiquitin-conjugating enzyme E2 N (Homo sapiens), P61088; inhibition, % at 20 µM; actives 0.47% (n = 330,000); in the data active = inhibition above about 45%, passing the limit was not always enough
Target sequence (P61088 whole entry, looked up): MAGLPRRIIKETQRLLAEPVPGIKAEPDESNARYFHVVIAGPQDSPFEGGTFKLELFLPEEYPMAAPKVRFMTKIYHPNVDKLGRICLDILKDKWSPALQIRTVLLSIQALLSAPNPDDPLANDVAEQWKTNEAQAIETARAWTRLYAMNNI
* marks the source's active call; other numbers are inactive results; · = no result shown. This is a sample that favours compounds with a hit; in the whole collection about 3.1% have one here.

SMILES | SENP6 block | SENP7 block | SENP8 block-1 | Apaf-1 inh | SENP8 block-2 | UBC13 inh
CC(=O)c1cccc(NC(=O)C2(C)Cc3c(-c4cccc(C(F)(F)F)c4)ccnc3O2)c1 (stereo not drawn) | · | · | · | · | 12.2 | ·
O=C1C2C3C=CC(CC3)C2S(=O)(=O)C2C3C=CC(CC3)C12 (stereo not drawn) | · | · | · | · | 7.3 | ·
O=C1NCCCC1C(=O)N/N=C/c1cc([N+](=O)[O-])ccc1O (stereo not drawn) | -14.7 | 3.7 | 2.8 | 1.3 | 44.7* | -22.9
CSc1ccccc1NC(=O)C1(C)CCN1C(=O)Cc1ccccc1Cl (stereo not drawn) | · | · | · | · | 2.7 | ·
Cc1cccc(-c2cc3c(N=O)c4ccccc4c-3n[nH]2)c1 | 96.2* | 99.5* | 10.5 | -0.1 | 4.3 | -23.7
O=C(Cn1ncc(Cl)c(Cl)c1=O)Nc1ccc2c(c1)OCO2 | 8.6 | 13.2 | -1.6 | -8.1 | 13.6 | -11.2
CCNC(=O)C1CCCN(C(=O)c2cnc3ccccc3n2)CC1 (stereo not drawn) | · | · | · | · | 11.7 | ·
Cc1ccc(C2(C)NC(=O)N(CC(=O)NCCC3=CCCCC3)C2=O)cc1 (stereo not drawn) | -0.1 | 3.7 | 5.9 | 20.2 | 26.5 | 1.4
C#CCOCCOCCOCCNc1nc(N2CCN(C(=O)[C@H]([C@@H](C)CC)n3cc([C@@H](N)Cc4ccc(O)cc4)nn3)CC2)nc(N2CCN(C(=O)[C@H](CCCCN)n3cc([C@@H](N)CC(C)C)nn3)CC2)n1 | -5.1 | -7.5 | -5.7 | 3.1 | · | 97.2*
CCOC(=O)c1ccc(N/C=C/C(=O)C(C)(C)C)cc1 | -2.3 | -8.8 | 1.6 | -8.1 | -3.6 | 2.0
CCNc1nc(Oc2ccc(=O)n(C)n2)nc(N2CCOCC2)n1 | -26.2 | -10.1 | 1.7 | -3.0 | 21.2 | -0.8
CN1CCN(Cn2cc(/C=C/C(=O)c3ccccc3)c3ccccc32)CC1 | 58.6* | 23.0 | 9.8 | -2.0 | -287.5 | 14.9
OCCNc1ncnc2c1ncn2[C@H]1CN(C2CCCC2)C[C@@H](CO)O1 | · | · | · | · | -2.7 | ·
O=C(c1ccc(F)cc1)[C@@H]1[C@@H](C(=O)c2ccccc2)[C@@]2(C(=O)Nc3ccccc32)[C@H]2c3ccccc3C=CN12 | 46.1 | 18.7 | 28.6 | 72.9* | · | -18.8
c1csc(Cc2nn3c(-c4ccncc4)nnc3s2)c1 | 1.7 | -5.0 | 8.6 | 77.5* | 9.7 | -3.6
C=CCNc1nc(-c2ccc([N+](=O)[O-])cc2)cs1 | 14.9 | 7.8 | 0.2 | 0.0 | 20.5 | -16.9
Cc1ccc(OCCn2ncc3ccccc3c2=O)c(C)c1 | -13.9 | -3.5 | -5.9 | 3.1 | 13.8 | 7.7
Cn1c2ccccc2c(=O)n2c(=O)c3ccccc3cc12 | 90.4* | 95.3* | 96.9* | 98.3* | · | -6.6
CC1CCCCN1S(=O)(=O)c1ccc(C(=O)N(CCCN(C)C)c2nc3ccc(Br)cc3s2)cc1 (stereo not drawn) | -0.5 | 1.2 | -6.1 | 67.3* | 5.3 | 51.7*
CCOC(COC(=O)c1ccccc1C(=O)O)c1ccccc1 (stereo not drawn) | · | · | · | · | 11.7 | ·
CN(C)C(/C=C/Nc1ccc(C#N)cc1)=C(C#N)C#N | -1.7 | 100.1* | 1.4 | -4.3 | 21.6 | -3.2
CCC12CC1(C(=O)OC)C(=O)N1CCc3c([nH]c4ccccc34)C12 (stereo not drawn) | · | · | · | · | -7.6 | ·
COc1ccc(-c2csc(C(NC(C)=O)c3cccc(F)c3)n2)cc1 (stereo not drawn) | · | · | · | · | 9.3 | ·
O=C(NCc1ccccc1)C1(CC2CC(c3ccccc3)=NO2)CCNCC1 (stereo not drawn) | -7.7 | -1.0 | 5.3 | 46.6* | 16.2 | 40.0
O=C(NCc1cccc(F)c1)Nc1nnc([C@@H]2C[C@H](O)[C@@H](CO)O2)s1 | · | · | · | · | 6.1 | ·
SMILES | SENP6 block | SENP7 block | SENP8 block-1 | Apaf-1 inh | SENP8 block-2 | UBC13 inh
Cc1ccc(S(=O)(=O)CCC(=O)N(CCN2CCOCC2)c2nc3ccccc3s2)cc1 | 10.7 | -0.2 | 2.7 | 11.1 | 11.9 | -1.1
Cc1nc(N2CCC(C)CC2)c2c(C)c(C(=O)Nc3cccc(C(F)(F)F)c3)sc2n1 | -10.8 | -0.5 | -8.3 | 10.5 | -131.2 | 30.7
OC[C@@H]1CN(Cc2ccco2)C[C@H](n2cnc3c(N4CCOCC4)ncnc32)O1 | · | · | · | · | 9.8 | ·
CC1(OC(=O)c2cccs2)C(=O)C=C2C=C3CCCN3C=C2C1=O (stereo not drawn) | -21.1 | 8.6 | -3.3 | 61.8* | 58.6* | -105.3
O=C1c2ccccc2-c2nc3ccccc3n21 | 14.7 | 2.7 | -28.5 | 0.4 | -33.2 | 1.0
Cc1cc(C)n2[nH]c(=O)c(N=Nc3cccc(C(F)(F)F)c3)c2n1 | -14.2 | -4.9 | -9.3 | 14.4 | 52.7* | -65.5
COC(=O)c1cc(Cl)ccc1NCC(N)c1ccccc1 (stereo not drawn) | · | · | · | · | -400.9 | ·
Cc1cc2nc(N3C(=O)CNC3=S)sc2cc1C | 95.1* | 95.6* | 95.0* | 0.0 | -7.9 | -3.2
O=C(O)COc1ccc(/C=N/NC(=O)c2ccccc2Br)cc1 | -17.0 | 4.9 | 4.0 | 5.8 | 6.5 | 2.1
COc1cccc2c1C(=O)c1c(O)c3c(c(O)c1C2=O)C[C@](O)(C(C)=O)C[C@H]3O[C@@H]1C[C@@H](N)[C@@H](O)[C@@H](C)O1 | 13.3 | 9.6 | 11.4 | 20.5 | 40.9* | -335.6
COC(=O)c1cccc(-n2sc3ccccc3c2=O)c1 | 70.1* | 19.1 | 57.0* | -1.3 | 8.2 | -0.3
COc1ccccc1N1CCN(C(=O)C2CCN(S(=O)(=O)c3ccccc3)CC2)CC1 | -14.3 | 1.9 | 0.1 | -20.2 | 5.5 | 2.3
COc1ccc(OCc2cc(C(=O)O)c(C)o2)cc1 | 91.5* | 92.1* | 89.2* | -6.7 | · | -4.6
Cn1ncc(N=Cc2ccccc2[N+](=O)[O-])c1C(N)=O | -7.1 | -8.7 | -1.4 | 6.2 | -5.2 | -16.3
c1cc2c3c(cccc3c1)NC1(CCCCC1)N2 | -4.8 | -21.2 | 13.1 | 21.8 | 3.2 | -21.4
COc1cc(S(=O)(=O)Nc2ccc(C)cc2)ccc1N=Cc1c(C)[nH]n(-c2ccccc2)c1=O | 4.0 | 6.3 | -7.2 | 14.6 | 45.9* | -13.4
C=CCOc1cccn2c(N(C)C(=O)c3ccncc3)c(CC)nc12 | · | · | · | · | 3.9 | ·
COc1ccc(-c2csc(Nc3ccccn3)n2)cc1OC | 4.9 | 1.3 | 9.6 | 7.8 | 0.2 | 3.2
COc1ccc(C(=O)C[C@@H]2OC3CCCCC3N2S(=O)(=O)c2ccc(C)cc2)cc1OC (stereo partly drawn) | · | · | · | · | 13.8 | ·
Cc1c(N2C(=O)/C(=C/c3ccc(N(C)C)cc3)N(C)C2=S)c(=O)n(-c2ccccc2)n1C | · | · | · | · | 43.6* | ·
CNC[C@@H](C)NC[C@@H](Cc1ccccc1)NCCc1ccccc1 | 5.4 | 4.2 | 0.9 | 1.0 | 20.4 | 6.4
